The record followed here is ChEMBL document CHEMBL1150169, “Fatty acid synthase inhibitors from plants: isolation, structure elucidation, and SAR studies” (J Nat Prod, 2002).

Values after ≈ are worked out from the molar mass of the structure shown.

The nature of assay [1]: Inhibition of Saccharomyces cerevisiae fatty acid synthase. In a few lines:
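Yeast FAS semipurified by 50% ammonium sulfate precipitation of lysate (pH 6.6 phosphate, EDTA, DTT, protease inhibitors), dialyzed, and diluted to 250 mOD/min/mL. Samples preincubated with enzyme 30 min at room temperature, then mixed 1:1 with mix of 1 mM malonyl CoA and NADPH, 40 µM acetyl CoA, and 2 mM DTT. A340 read kinetically; rate over initial 2 min. IC50 from dose-response curves.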

Assay [2] relates to Candida albicans. Briefly: Antifungal activity against Candida albicans ATCC 90028. Type of assay: functional, organism-based.
Assay [3] deals with Cryptococcus neoformans. Briefly: Antifungal activity against Cryptococcus neoformans ATCC 90113. In kind it is functional, organism-based.

With `O=C(O)C[C@H]1C(=O)O[C@H]2[C@H](OC(=O)c3cc(O)c(O)c(O)c3)[C@@H](OC(=O)c3cc(O)c(O)c4c3[C@H]1[C@H](O)C(=O)O4)[C@H](OC(=O)c1cc(O)c(O)c(O)c1)O[C@@H]2COC(=O)c1cc(O)c(O)c(O)c1` [CHEBULINIC ACID], the IC50 in assay [1], in assay [2] and in assay [3] was over 50 µg/mL throughout.

In the case of `CC1(C)CC[C@]2(C(=O)O[C@@H]3O[C@H](CO)[C@@H](O)[C@H](O)[C@H]3O)CC[C@]3(C)C(=CC[C@@H]4[C@@]5(C)C[C@@H](O)[C@H](O)[C@@](C)(CO)[C@@H]5[C@H](O)C[C@]43C)[C@@H]2C1` [CHEBULOSIDE II], the half-maximal inhibitory concentration (IC50) in assay [1], in assay [2] and in assay [3] was over 50 µg/mL throughout.

For `O=c1oc2c(O)c(O)cc3c(=O)oc4c(O)c(O)cc1c4c23` [ELLAGIC ACID], the IC50 – broadly, the point on the concentration scale where inhibition reaches its midpoint – was 20 µg/mL (≈ 66.2 µM) in assay [1], over 50 µg/mL in assay [2] and 5.5 µg/mL (≈ 18.2 µM) in assay [3].

As to `C[C@@H]1O[C@@H](Oc2cc3c(=O)oc4c(O)c(O)cc5c(=O)oc(c2O)c3c45)[C@H](O)[C@H](O)[C@H]1O` [ESCHWEILENOL C], the IC50 in assay [1] was 7.5 µg/mL (≈ 16.7 µM); in assay [2] it was over 50 µg/mL; in assay [3], over 50 µg/mL.

As for `O=c1c(O)c(-c2ccc(O)c(O)c2)oc2cc(O)ccc12` [FISETIN], the IC50 in assay [1], in assay [2] and in assay [3] was over 50 µg/mL each time.

Turning to `O=C1CC(c2ccccc2)Oc2ccccc21` (centres undefined) [FLAVANONE], the IC50 in assay [1], in assay [2] and in assay [3] was over 50 µg/mL in each case.

With `COc1ccc(-c2coc3cc(O)c(O)cc3c2=O)cc1` [FORMONETIN], the values for the IC50 in assay [1], in assay [2] and in assay [3] were 50 µg/mL (≈ 176 µM), over 50 µg/mL and over 50 µg/mL, respectively.

`O=c1c(O)c(-c2ccccc2)oc2cc(O)cc(O)c12` [GALANGIN]: the IC50 in assay [1], in assay [2] and in assay [3] was over 50 µg/mL each time.

For `COc1cc(-c2cc(=O)c3c(O)c(OC)c(OC)c(OC)c3o2)cc(OC)c1OC` [GARDENIN], the IC50 in assay [1], in assay [2] and in assay [3] was over 50 µg/mL each time.

For the compound `O=c1c(-c2ccc(O)cc2)coc2cc(O)cc(O)c12` [GENISTEIN], the IC50 in assay [1], in assay [2] and in assay [3] was over 50 µg/mL each time.

With `CC(C)=CCc1c(O)ccc(C(=O)/C=C/c2ccc(O)cc2)c1O` [ISOBAVACHALCONE], the IC50 was over 50 µg/mL in assay [1], 2 µg/mL (≈ 6.17 µM) in assay [2] and 45 µg/mL (≈ 139 µM) in assay [3].

Take `O=c1c(O)c(-c2ccc(O)cc2)oc2cc(O)cc(O)c12` [KAEMPFEROL]: the results for the IC50 in assay [1], in assay [2] and in assay [3] were 50 µg/mL (≈ 175 µM), over 50 µg/mL and over 50 µg/mL, respectively.

Turning to `O=c1cc(-c2ccc(O)c(O)c2)oc2cc(O)cc(O)c12` [LUTEOLIN], the IC50 was 9 µg/mL (≈ 31.4 µM) in assay [1], over 50 µg/mL in assay [2] and over 50 µg/mL in assay [3].

On to `O=c1c(O)c(-c2cc(O)c(O)c(O)c2)oc2cc(O)cc(O)c12` [MYRICETIN], for which the values for the IC50 in assay [1], in assay [2] and in assay [3] were 15 µg/mL (≈ 47.1 µM), over 50 µg/mL and over 50 µg/mL, respectively.

With `O=C1C[C@@H](c2ccc(O)cc2)Oc2cc(O)cc(O)c21` [NARINGENIN], the IC50 in assay [1], in assay [2] and in assay [3] was over 50 µg/mL in each case.

Consider `COc1c(O[C@@H]2O[C@H](CO)[C@@H](O)[C@H](O)[C@H]2O)cc2c(=O)oc3c4c(cc5c(=O)oc1c2c35)OCO4` [NYSSOSIDE], for which the IC50 in assay [1], in assay [2] and in assay [3] was over 50 µg/mL throughout.

Turning to `O=c1c(-c2ccc(O)c(O)c2)coc2cc(O)cc(O)c12` [OROBOL], the IC50 in assay [1], in assay [2] and in assay [3] was over 50 µg/mL each time.

With `O=C(OC[C@H]1O[C@@H](OC(=O)c2cc(O)c(O)c(O)c2)[C@H](OC(=O)c2cc(O)c(O)c(O)c2)[C@@H](OC(=O)c2cc(O)c(O)c(O)c2)[C@@H]1OC(=O)c1cc(O)c(O)c(O)c1)c1cc(O)c(O)c(O)c1` [PENTAGALLOYL GLUCOSE], the figures for the IC50 in assay [1], in assay [2] and in assay [3] were 2.8 µg/mL (≈ 2.98 µM), over 50 µg/mL and over 50 µg/mL, respectively.

With `O=c1c(O)c(-c2ccc(O)c(O)c2)oc2cc(O)cc(O)c12` [QUERCETIN], the IC50 in assay [1] is 12 µg/mL (≈ 39.7 µM); in assay [2], over 50 µg/mL; in assay [3] it was over 50 µg/mL.

With `C[C@@H]1O[C@@H](OC[C@H]2O[C@@H](Oc3c(-c4ccc(O)c(O)c4)oc4cc(O)cc(O)c4c3=O)[C@H](O)[C@@H](O)[C@@H]2O)[C@H](O)[C@H](O)[C@H]1O` [RUTIN], the IC50 in assay [1] was over 50 µg/mL; in assay [2], over 50 µg/mL; in assay [3], 30 µg/mL (≈ 49.1 µM).

Take `COc1cc(O)c2c(=O)cc(-c3ccc(O)cc3)oc2c1-c1cc(-c2cc(=O)c3c(O)cc(O)cc3o2)ccc1O` [SOTETSUFLAVONE]: the IC50 in assay [1] was 25 µg/mL (≈ 45.2 µM); in assay [2], over 50 µg/mL; in assay [3], over 50 µg/mL.

For `CC1(C)CC[C@]2(C(=O)O)CC[C@]3(C)C(=CC[C@@H]4[C@@]5(C)C[C@@H](O)[C@H](O)[C@@](C)(CO)[C@@H]5[C@H](O)C[C@]43C)[C@@H]2C1` [TERMINOLIC ACID], the IC50 in assay [1], in assay [2] and in assay [3] was over 50 µg/mL throughout.

Take `C[C@H]1[C@H](C)CC[C@]2(C(=O)O)CC[C@]3(C)C(=CC[C@@H]4[C@@]5(C)CC[C@H](O)C(C)(C)[C@@H]5CC[C@]43C)[C@H]12` [URSOLIC ACID]: the results for the IC50 in assay [1], in assay [2] and in assay [3] were 38 µg/mL (≈ 83.2 µM), over 50 µg/mL and over 50 µg/mL, respectively.
